Experimental data from ChEMBL document CHEMBL4177749, “A Synthetic Dual Drug Sideromycin Induces Gram-Negative Bacteria To Commit Suicide with a Gram-Positive Antibiotic” (J Med Chem, 2018).
≈ marks a conversion by molar mass, not a printed value.

Tests used:
Acinetobacter baumannii [1] = test: Antibacterial activity against Acinetobacter baumannii ATCC 17978 transfected with pNT255:ADC-1 after 18 hrs by broth microdilution method; type: functional; details: ATCC 17978, 18 h
Escherichia coli = test: Antibacterial activity against Escherichia coli DC0 after 18 hrs by broth microdilution method; type: functional; details: DC0, 18 h
Acinetobacter baumannii [2] = test: Antibacterial activity against Acinetobacter baumannii ATCC 17978 after 18 hrs by broth microdilution method; type: functional; details: ATCC 17978, 18 h
Acinetobacter baumannii [3] = test: Antibacterial activity against Acinetobacter baumannii ATCC 17961 clinical isolate after 18 hrs by broth microdilution method; type: functional; details: ATCC 17961, 18 h
Acinetobacter baumannii [4] = test: Antibacterial activity against Acinetobacter baumannii ATCC BAA 1800 clinical isolate after 18 hrs by broth microdilution method; type: functional; details: ATCC BAA 1800, 18 h
Acinetobacter baumannii [5] = test: Antibacterial activity against Acinetobacter baumannii ATCC 17978 transfected with pNT255 after 18 hrs by broth microdilution method; type: functional; details: ATCC 17978, 18 h
Acinetobacter baumannii [6] = test: Antibacterial activity against Acinetobacter baumannii ATCC BAA 1793 clinical isolate after 18 hrs by broth microdilution method; type: functional; details: ATCC BAA 1793, 18 h
Acinetobacter baumannii [7] = test: Antibacterial activity against Acinetobacter baumannii ATCC BAA 1797 clinical isolate after 18 hrs by broth microdilution method; type: functional; details: ATCC BAA 1797, 18 h
Pseudomonas aeruginosa [8] = test: Antibacterial activity against wild type Pseudomonas aeruginosa KW799 after 18 hrs by broth microdilution method; type: functional; details: KW799, 18 h
Pseudomonas aeruginosa [9] = test: Antibacterial activity against Pseudomonas aeruginosa PAO1 ATCC […] by broth microdilution method; type: functional
Pseudomonas aeruginosa [10] = test: Antibacterial activity against Pseudomonas aeruginosa ATCC 27853 by broth microdilution method; type: functional
Beta-lactamase = Beta-lactamase (Acinetobacter baumannii, UniProt Q9L4R5); test: Drug metabolism assessed as Acinetobacter baumannii ADC-1-mediated (S)-N-((3-(3-Fluoro-4-(4-glycylpiperazin-1-yl)phenyl)-2-oxooxazolidin-5-yl)methyl)acetamide release at 20 uM after 40 mins by LC/MS method; type: ADME
Procedure, shortened: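 Purified ADC-1 β-lactamase (expressed as described earlier) […] with 20 μM conjugate in 50 mM sodium phosphate, pH 7.4, 1% DMSO final, room temperature, 40 min. Release of the oxazolidinone followed by LC/MS. Controls run under the same conditions: conjugate alone (20 μM) and enzyme alone (1 μM).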

Pseudomonas aeruginosa [11] = test: Antibacterial activity against Pseudomonas aeruginosa by broth microdilution method; type: functional

Compound | MIC (Acinetobacter baumannii [1]) [µM] | MIC (Escherichia coli) [µM] | MIC (Acinetobacter baumannii [2]) [µM] | MIC (Acinetobacter baumannii [3]) [µM] | MIC (Acinetobacter baumannii [4]) [µM] | MIC (Acinetobacter baumannii [5]) [µM] | MIC (Acinetobacter baumannii [6]) [µM] | MIC (Acinetobacter baumannii [7]) [µM] | MIC (Pseudomonas aeruginosa [8]) [µM] | MIC (Pseudomonas aeruginosa [9]) [µM] | MIC (Pseudomonas aeruginosa [10]) [µM] | Drug metabolism (Beta-lactamase) | MIC (Pseudomonas aeruginosa [11]) [µM]
CC(=O)NC[C@H]1CN(c2ccc(N3CCN(C(=O)CNC(=O)OCC4=C(C(=O)O)N5C(=O)[C@@H](NC(=O)C(N)c6ccccc6)[C@H]5SC4)CC3)c(F)c2)C(=O)O1 (stereo partly specified) | > 50 | > 50 | > 50 | > 50 | > 50 | > 50 | > 50 | > 50 | > 50 | – | – | – | –
CC(O)C(NCC(=O)NC(=O)C(CCCNC(=O)CCCCCCCCC(=O)NC(C(=O)N[C@@H]1C(=O)N2[C@@H]1SC(C)(C)[C@@H]2C(=O)O)c1ccccc1)NC(=O)C(CCCN(O)C=O)NC(=O)C(CO)NC(=O)C1CCN=C2C(NC(=O)CCC(N)=O)=Cc3cc(O)c(O)cc3N21)C(=O)NC(CO)C(=O)NC1CCCN(O)C1=O (stereo partly specified) | – | – | – | – | – | – | – | – | – | > 100 | 0.024 (≈ 0.0386 µg/mL) | – | –
CC(=O)OCC1=C(C(=O)O)N2C(=O)[C@@H](NC(=O)C(NC(=O)CN(CCCCNC(=O)c3cccc(O)c3O)C(=O)c3cccc(O)c3O)c3ccccc3)[C@H]2SC1 (stereo partly specified) | > 50 | < 0.025 | 0.4 (≈ 0.322 µg/mL) | 0.8 (≈ 0.645 µg/mL) | 25 (≈ 20.1 µg/mL) | 0.4 (≈ 0.322 µg/mL) | 12.5 (≈ 10.1 µg/mL) | > 50 | 0.4 (≈ 0.322 µg/mL) | – | – | – | –
CC(=O)NC[C@H]1CN(c2ccc(N3CCN(C(=O)CO)CC3)c(F)c2)C(=O)O1 [EPEREZOLID] | > 50 | – | > 50 | – | – | > 50 | – | – | – | – | – | – | –
CC(=O)NC[C@H]1CN(c2ccc(N3CCN(C(=O)CNC(=O)OCC4=C(C(=O)O)N5C(=O)[C@@H](NC(=O)C(NC(=O)CN(CCCCNC(=O)c6cccc(O)c6O)C(=O)c6cccc(O)c6O)c6ccccc6)[C@H]5SC4)CC3)c(F)c2)C(=O)O1 (stereo partly specified) | 6 (≈ 7.1 µg/mL) | < 0.025 | 0.4 (≈ 0.473 µg/mL) | 0.8 (≈ 0.947 µg/mL) | 0.8 (≈ 0.947 µg/mL) | 0.4 (≈ 0.473 µg/mL) | 0.8 to 16 (≈ 0.947 to 18.9 µg/mL) | 6.25 (≈ 7.39 µg/mL) | 0.2 to 0.4 (≈ 0.237 to 0.473 µg/mL) | – | – | Metabolite_Detected | –
CC(=O)OCC1=C(C(=O)O)N2C(=O)[C@@H](NC(=O)C(N)c3ccccc3)[C@H]2SC1 (stereo partly specified) | > 50 | 50 (≈ 20.3 µg/mL) | > 50 | > 50 | > 50 | > 50 | > 50 | > 50 | > 50 | – | – | – | –
CC(=O)NC[C@H]1CN(c2ccc(N3CCN(C(=O)CNC(=O)CN(CCCCNC(=O)c4cccc(O)c4O)C(=O)c4cccc(O)c4O)CC3)c(F)c2)C(=O)O1 | > 50 | > 50 | > 50 | > 50 | > 50 | > 50 | > 50 | > 50 | > 50 | – | – | – | –
CC(=O)Oc1cccc(C(=O)NCCCCN(CC(=O)N[C@@H](C(=O)N[C@@H]2C(=O)N3[C@@H]2SC(C)(C)[C@@H]3C(=O)O)c2ccc(O)cc2)C(=O)c2cccc(OC(C)=O)c2OC(C)=O)c1OC(C)=O | – | – | – | – | – | – | – | – | – | – | – | – | 0.02 to 0.16 (≈ 0.0187 to 0.149 µg/mL)
CC(=O)NC[C@H]1CN(c2ccc(N3CCN(C(=O)CN)CC3)c(F)c2)C(=O)O1 | > 500 | > 50 | > 500 | > 50 | > 50 | > 500 | > 50 | > 50 | > 50 | – | – | – | –
